“And” between values parts separate entries of the source, which are not always exact repeats. Equal values may be shown once. The source made the active and inactive calls.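 Rule for the calls: active = VEGF mRNA rise whose fitted curve reaches 40% activation within the highest concentration tested on that sample; inactive = the rest, including effects opposite to expected.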
What was measured:
[1] = test system: U2OS VEGF mRNA induction, RT-PCR; test: activators raising VEGF transcript levels via HIF – cell-based, U2OS, RT-PCR, dry powder, set 3, orthogonal assay for HIF pathway activator project, dose response (AID 493230)
In short: (§1)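 Assay system: U2OS osteosarcoma cells / Medium: DMEM without phenol red, 10% FBS / Schedule: 24 h plating, then 24 h compound exposure at 37 °C / Technique: TaqMan RT-PCR, VEGF-A vs beta-actin / Benchmarks: DMSO control / Repeats: duplicates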

[2] = as above; conditions: U2OS VEGF mRNA induction, RT-PCR; at 38 µM (top of the series)
In short: as §1

c1ccc(-c2nnc(-c3ccccn3)nc2NCC2CC2)cc1
AC40 [1]: 2.29 µM

OCCCNc1nc(-c2ccccn2)nnc1-c1ccccc1
AC40 [1]: 8.68 µM

c1ccc(CCNc2nc(-c3ccccn3)nnc2-c2ccccc2)cc1
AC40 [1]: 5.17 µM

CC(C)(C)OC(=O)N1CCN(Cc2ccc(O)c3ncccc23)CC1
AC40 [1]: 9.12 µM

O=C(c1cc(-c2ccccc2)on1)N1CCc2cccnc21
activation [2]: -0.596% (inactive)

c1ccc(-c2nnc(-c3ccccn3)nc2N2CCC(N3CCOCC3)CC2)cc1
AC40 [1]: 6.33 µM

O=C(Nc1nc(-c2ccccc2)cs1)c1cc(-c2ccccc2)on1
activation [2]: 12.2% (inactive)

c1ccc(-c2nnc(Nc3nc(-c4ccccn4)nnc3-c3ccccc3)s2)cc1
AC40 [1]: 1.08 µM

Oc1ccc(CN2CCC(Cc3ccccc3)CC2)c2cccnc12
AC40 [1]: 6.73 µM

Oc1ccc(CNC2Cc3ccccc3C2)c2cccnc12
AC40 [1]: 12.9 µM

Cc1ccc(Nc2nc(-c3ccccn3)nnc2-c2ccccc2)cn1
AC40 [1]: 4.94 µM

O=C(c1cc(-c2ccccc2)on1)N1CCC(N2CCCC2)CC1
activation [2]: 5.5% (inactive)

Cc1ccccc1CNc1nc(-c2ccccn2)nnc1-c1ccccc1
AC40 [1]: 0.853 µM

CN1CCN(C(=O)c2cc(-c3ccccc3)on2)CC1
activation [2]: -2.38% (inactive)

c1ccc(-c2csc(Nc3nc(-c4ccccn4)nnc3-c3ccccc3)n2)cc1
AC40 [1]: 0.495 µM

CN1CCN(c2nc(-c3ccccn3)nnc2-c2ccccc2)CC1
AC40 [1]: 5.84 µM

c1ccc(-c2nnc(-c3ccccn3)nc2NCc2ccccn2)cc1
AC40 [1]: 4.1 µM

Cc1ccc(NC(=O)c2cc(-c3ccccc3)on2)cn1
activation [2]: 4.97% (inactive)

O=C(Nc1ncc(-c2ccccc2)o1)c1cc(-c2ccccc2)on1
activation [2]: 6.52% (inactive)

Cn1c(-c2ccccc2)cnc1Nc1nc(-c2ccccn2)nnc1-c1ccccc1
AC40 [1]: 4.51 µM

COc1cccc(CNc2nc(-c3ccccn3)nnc2-c2ccccc2)c1
AC40 [1]: 1.21 µM

CCCCNC(=O)c1cc(-c2ccccc2)on1
AC40 [1]: 25 µM

c1ccc(-c2nnc(-c3ccccn3)nc2N2CCN(c3ccncc3)CC2)cc1
AC40 [1]: 2.91 µM

O=C(Nc1cnc2ccccc2c1)c1cc(-c2ccccc2)on1
activation [2]: 4.77% (inactive)

c1ccc(-c2nnc(-c3ccccn3)nc2NCCc2ccccn2)cc1
AC40 [1]: 6.47 µM

c1ccc(-c2nnc(-c3ccccn3)nc2NCCN2CCOCC2)cc1
AC40 [1]: 7.65 µM

c1ccc(-c2nnc(-c3ccccn3)nc2Nc2cnc3ccccc3n2)cc1
AC40 [1]: 1.48 µM

c1ccc(-c2nnc(-c3ccccn3)nc2NCC2CCCCC2)cc1
AC40 [1]: 1.4 µM

c1ccc(-c2nnc(-c3ccccn3)nc2NCc2cccnc2)cc1
AC40 [1]: 3.44 µM

O=C(c1cc(-c2ccccc2)on1)N1CCC(CO)CC1
activation [2]: 2.91% (inactive)

Clc1cccc(CNc2nc(-c3ccccn3)nnc2-c2ccccc2)c1
AC40 [1]: 0.953 µM

O=C(NCCN1CCOCC1)c1cc(-c2ccccc2)on1
AC40 [1]: 29.1 µM

O=C(NCCCn1ccnc1)c1cc(-c2ccccc2)on1
AC40 [1]: 17.2 µM

C=CCNc1nc(-c2ccccn2)nnc1-c1ccccc1
AC40 [1]: 4.08 µM

CC(C)(C)CCNc1nc(-c2ccccn2)nnc1-c1ccccc1
AC40 [1]: 0.782 µM and 0.753 µM

Cc1ccccc1CNC(=O)c1cc(-c2ccccc2)on1
AC40 [1]: > 38 µM (inactive)

OCC1CCN(c2nc(-c3ccccn3)nnc2-c2ccccc2)CC1
AC40 [1]: 10.9 µM

CN(C)c1nc(-c2ccccn2)nnc1-c1ccccc1
AC40 [1]: 6.76 µM

O=C(NCCN1CCCCC1)c1cc(-c2ccccc2)on1
activation [2]: 2.31% (inactive)

Cc1ccc(CNc2nc(-c3ccccn3)nnc2-c2ccccc2)cc1C
AC40 [1]: 0.83 µM

c1ccc(-c2cnc(Nc3nc(-c4ccccn4)nnc3-c3ccccc3)s2)cc1
AC40 [1]: 0.433 µM

O=C(NCC1CCCCC1)c1cc(-c2ccccc2)on1
activation [2]: 5.37% (inactive)

O=C(c1cc(-c2ccccc2)on1)N1CCC(N2CCOCC2)CC1
activation [2]: 12.2% (inactive)

From PubChem BioAssay AID493230 (Broad Institute, 2011)
